Data: ChEMBL document CHEMBL2321820, “Discovery of HSD-621 as a Potential Agent for the Treatment of Type 2 Diabetes” (ACS Med Chem Lett, 2013)

Assays:
[1] = Volume of distribution at steady state in Beagle dog at 2 mg/kg, iv; assay type: ADME, organism-based, Canis lupus familiaris; design: dose 2 mg/kg, route intravenous; conditions: in vivo, read-out: Vdss
Summary of the method: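 Male dogs were given 2 mg/kg intravenously in 50% DMSO/50% PEG200.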

[2] = Oral bioavailability in Sprague-Dawley rat at 10 mg/kg; assay type: ADME, organism-based; conditions: in vivo
Summary of the method: (§1)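 SD rats received 2 mg/kg iv in 50% DMSO/50% PEG200, or 10 mg/kg po in 2% Tween/0.5% methyl cellulose in water. PK parameters come from each route.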

[3] = AUC in Beagle dog at 5 mg/kg, po; conditions: plasma
[4] = test system: Salmonella typhimurium; assay: Genotoxicity in Salmonella typhimurium by Ames test; assay type: toxicity, organism-based; conditions: salmonella enterica subsp. enterica serovar typhimurium
[5] = Half life in Sprague-Dawley rat at 2 mg/kg, iv; assay type: ADME, organism-based; design: dose 2 mg/kg, route intravenous; conditions: in vivo; summary of the method: as §1
[6] = Oral bioavailability in Beagle dog at 5 mg/kg; conditions: in vivo
[7] = Cmax in Beagle dog at 5 mg/kg, po; conditions: in vivo
[8] = AUC in Sprague-Dawley rat at 2 mg/kg, iv; assay type: ADME, organism-based; design: dose 2 mg/kg, route intravenous; conditions: plasma; summary of the method: as §1
[9] = target: T1, 11-beta-hydroxysteroid dehydrogenase 1 (Mus musculus, UniProt P50172); assay: Inhibition of mouse 11beta-HSD1 expressed in CHO cells […] incubated for 30 mins prior to substrate addition measured after 120 mins by chemiluminescence assay in presence of 10% human serum; assay type: cell-based
Summary of the method: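 Cell-based assay with 10% (v/v) human serum in the culture medium. Run in duplicate, with 11-point 2-fold dilutions giving the IC50. Lower threshold was 10 nM.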

[10] = target: T2, Peroxisome proliferator-activated receptor gamma (Homo sapiens, UniProt P37231); assay: Inhibition of PPARgamma (unknown origin)
T2 sequence (P37231 whole entry): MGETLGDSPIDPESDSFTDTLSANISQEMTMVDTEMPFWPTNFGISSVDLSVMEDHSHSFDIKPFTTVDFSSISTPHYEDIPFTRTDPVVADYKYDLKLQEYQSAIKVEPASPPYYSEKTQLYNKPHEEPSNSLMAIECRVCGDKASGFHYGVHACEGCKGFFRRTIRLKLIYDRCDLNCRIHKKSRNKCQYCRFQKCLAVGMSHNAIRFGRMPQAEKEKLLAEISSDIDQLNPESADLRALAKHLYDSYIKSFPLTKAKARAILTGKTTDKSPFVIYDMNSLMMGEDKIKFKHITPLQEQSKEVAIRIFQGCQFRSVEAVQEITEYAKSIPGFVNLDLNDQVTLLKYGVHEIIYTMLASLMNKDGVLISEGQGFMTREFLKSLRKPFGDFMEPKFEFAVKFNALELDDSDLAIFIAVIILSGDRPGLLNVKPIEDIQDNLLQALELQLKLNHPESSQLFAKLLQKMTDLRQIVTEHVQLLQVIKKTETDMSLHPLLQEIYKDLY

[11] = organism: Mus musculus; assay: Toxicity in C57B6 DIO mouse assessed as body weight change at 0.3 mg/g of food after 31 days relative to untreated control; assay type: organism-based; conditions: in vivo, po, 744 h
[12] = Cmax in C57B6 mouse at 10 mg/kg, po; assay type: ADME, organism-based; design: dose 10 mg/kg, route oral; conditions: in vivo
Summary of the method: (§2)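 Male C57B6 mice. IV dose of 2 mg/kg in 50% DMSO/50% PEG200. Oral dose of 10 mg/kg in 2% Tween/0.5% methyl cellulose in water. Values are PK parameters from the iv and po arms.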

[13] = Clearance in C57B6 mouse at 2 mg/kg, iv; assay type: ADME, organism-based; design: dose 2 mg/kg, route intravenous; conditions: in vivo; summary of the method: as §2
[14] = AUC in Sprague-Dawley rat at 10 mg/kg, po; assay type: ADME, organism-based; design: dose 10 mg/kg, route oral; conditions: plasma; summary of the method: as §1
[15] = Volume of distribution at steady state in Sprague-Dawley rat at 2 mg/kg, iv; assay type: ADME, organism-based; design: dose 2 mg/kg, route intravenous; conditions: in vivo, read-out: Vdss
Summary of the method: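 Sprague-Dawley rats given a single iv dose of 2 mg/kg in 50% DMSO/50% PEG200. A separate oral arm received 10 mg/kg in 2% Tween/0.5% methyl cellulose in water.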

[16] = organism: Mus musculus; assay: Toxicity in C57B6 DIO mouse assessed as elevation of aspartate aminotransferase at 0.3 mg/g of food after 31 days; assay type: organism-based; conditions: in vivo, po, 744 h
[17] = organism: Mus musculus; assay: Antidiabetic activity in C57B6 DIO mouse assessed as reduction in fasting insulin level at 0.3 mg/g of food after 31 days by HPLC analysis relative to untreated control; assay type: functional; design: scale not given: the % may be the effect or the level left
Summary of the method: (§3)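 Male C57B6 mice, 5.5–7 months old, kept on a 35.5% fat diet for 4 months. Compound was mixed into food at 0.3 mg drug/g food for 31 days. Controls received diet 12492. Glucose and insulin were measured fed and fasting.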

[18] = Oral bioavailability in C57B6 mouse at 10 mg/kg; assay type: ADME, organism-based; conditions: in vivo; summary of the method: as §2
[19] = AUC in C57B6 mouse at 10 mg/kg, po; assay type: ADME, organism-based; design: dose 10 mg/kg, route oral; conditions: plasma; summary of the method: as §2
[20] = target: Voltage-gated inwardly rectifying potassium channel KCNH2 (Homo sapiens, UniProt Q12809); assay: Activity at human ERG at 33 uM
[21] = test system: Rattus norvegicus; assay: Toxicity in rat at 200 to 2000 mg/kg; assay type: organism-based; design: dose 200-2000 mg/kg; conditions: in vivo
Summary of the method: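 14-day safety assessment and metabolism study in rats at 200, 600 and 2000 mg/kg.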

[22] = test system: Canis familiaris; assay: Toxicity in dog at 100 to 1000 mg/kg; assay type: organism-based, Canis lupus familiaris; design: dose 100-1000 mg/kg; conditions: in vivo
Summary of the method: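 Dogs were dosed at 100, 300 and 1000 mg/kg in a 14-day safety assessment and metabolism study.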

[23] = Tmax in C57B6 mouse at 10 mg/kg, po; assay type: ADME, organism-based; design: dose 10 mg/kg, route oral; conditions: in vivo; summary of the method: as §2
[24] = organism: Mus musculus; assay: Toxicity in C57B6 DIO mouse assessed as reduction of food intake at 0.3 mg/g of food after 31 days; assay type: organism-based; conditions: in vivo, po, 744 h
[25] = organism: Mus musculus; assay: Antidiabetic activity in C57B6 DIO mouse assessed as reduction in fasting glucose level at 0.3 mg/g of food after 31 days by HPLC analysis relative to untreated control; assay type: functional; design: scale not given: the % may be the effect or the level left; summary of the method: as §3
[26] = Half life in mouse liver microsomes; assay type: ADME, Microsome
[27] = target: T3, Peroxisome proliferator-activated receptor alpha (Homo sapiens, UniProt Q07869); assay: Inhibition of PPARalpha (unknown origin)
T3 sequence (Q07869 whole entry): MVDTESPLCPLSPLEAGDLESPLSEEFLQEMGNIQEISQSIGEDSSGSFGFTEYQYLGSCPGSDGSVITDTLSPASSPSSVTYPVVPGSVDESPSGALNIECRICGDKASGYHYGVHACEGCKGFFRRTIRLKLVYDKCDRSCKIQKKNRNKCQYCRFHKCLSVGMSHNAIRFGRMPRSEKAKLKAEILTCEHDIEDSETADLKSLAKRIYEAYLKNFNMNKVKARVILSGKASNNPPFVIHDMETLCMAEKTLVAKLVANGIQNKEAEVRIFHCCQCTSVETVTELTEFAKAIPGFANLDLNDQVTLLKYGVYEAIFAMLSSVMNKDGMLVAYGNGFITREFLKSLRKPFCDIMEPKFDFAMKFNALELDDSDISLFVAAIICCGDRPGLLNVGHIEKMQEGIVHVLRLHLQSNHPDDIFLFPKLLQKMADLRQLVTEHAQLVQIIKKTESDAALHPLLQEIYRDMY

[28] = target: T1, 11-beta-hydroxysteroid dehydrogenase 1; assay: Inhibition of mouse 11beta-HSD1 expressed in CHO cells […] incubated for 30 mins prior to substrate addition measured after 120 mins by chemiluminescence assay; assay type: cell-based
Summary of the method: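 Cell-based assay run in duplicate. Compounds were tested as 11-point 2-fold dilutions, and IC50 was derived. Lower assay threshold was 10 nM.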

T1 sequence (P50172 whole entry): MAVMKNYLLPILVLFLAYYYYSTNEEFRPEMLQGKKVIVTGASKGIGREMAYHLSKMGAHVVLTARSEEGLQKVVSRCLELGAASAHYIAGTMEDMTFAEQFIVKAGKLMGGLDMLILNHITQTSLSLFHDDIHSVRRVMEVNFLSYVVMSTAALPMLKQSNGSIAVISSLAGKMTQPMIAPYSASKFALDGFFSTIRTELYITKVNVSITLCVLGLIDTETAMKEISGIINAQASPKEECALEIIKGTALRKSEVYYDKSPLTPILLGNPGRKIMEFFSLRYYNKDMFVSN
Chain of Voltage-gated inwardly rectifying potassium channel KCNH2 (Q12809 whole entry): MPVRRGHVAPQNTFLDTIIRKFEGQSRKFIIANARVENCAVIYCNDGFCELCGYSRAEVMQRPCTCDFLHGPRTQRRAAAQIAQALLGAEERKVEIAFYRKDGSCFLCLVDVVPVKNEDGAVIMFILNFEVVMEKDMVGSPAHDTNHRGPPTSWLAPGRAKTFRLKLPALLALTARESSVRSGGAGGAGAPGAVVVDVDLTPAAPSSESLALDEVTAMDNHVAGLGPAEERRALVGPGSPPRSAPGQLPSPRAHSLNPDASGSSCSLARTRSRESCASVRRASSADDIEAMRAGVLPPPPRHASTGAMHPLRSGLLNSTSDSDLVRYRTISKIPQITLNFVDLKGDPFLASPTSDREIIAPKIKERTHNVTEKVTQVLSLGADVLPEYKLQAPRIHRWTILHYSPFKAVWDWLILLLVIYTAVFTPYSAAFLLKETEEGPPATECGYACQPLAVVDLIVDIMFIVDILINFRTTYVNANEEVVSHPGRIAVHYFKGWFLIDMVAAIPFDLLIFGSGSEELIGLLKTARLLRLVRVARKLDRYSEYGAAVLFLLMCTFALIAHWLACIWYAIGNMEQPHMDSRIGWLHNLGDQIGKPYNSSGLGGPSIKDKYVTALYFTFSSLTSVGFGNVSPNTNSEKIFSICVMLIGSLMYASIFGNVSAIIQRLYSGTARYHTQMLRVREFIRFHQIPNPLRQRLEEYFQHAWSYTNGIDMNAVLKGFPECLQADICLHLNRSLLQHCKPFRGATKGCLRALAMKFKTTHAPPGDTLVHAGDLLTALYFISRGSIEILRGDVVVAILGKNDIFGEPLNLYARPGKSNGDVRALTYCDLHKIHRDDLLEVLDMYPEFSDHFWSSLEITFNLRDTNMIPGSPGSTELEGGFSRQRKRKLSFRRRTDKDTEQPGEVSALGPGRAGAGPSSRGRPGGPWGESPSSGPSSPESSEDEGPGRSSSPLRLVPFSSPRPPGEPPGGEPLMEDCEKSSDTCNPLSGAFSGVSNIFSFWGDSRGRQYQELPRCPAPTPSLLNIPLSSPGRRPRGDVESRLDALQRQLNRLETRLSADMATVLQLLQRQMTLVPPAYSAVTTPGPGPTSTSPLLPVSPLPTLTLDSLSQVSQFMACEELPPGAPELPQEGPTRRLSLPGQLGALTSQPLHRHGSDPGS

Vd [1]: 1.8 L/kg
bioavailability [2]: 61%
AUC [3]: 43500 ng·h/mL
half-life [5]: 8.6 h
bioavailability [6]: 54%
Cmax [7]: 1440 ng/mL
AUC [8]: 4310 ng·h/mL
IC50 [9]: 10 nM
IC50 [10]: > 100000 nM
Cmax [12]: 987 ng/mL
clearance [13]: 9 mL/min/kg
AUC [14]: 6540 ng·h/mL
Vd [15]: 3.8 L/kg
bioavailability [18]: 67%
AUC [19]: 11700 ng·h/mL
Tmax [23]: 2 h
half-life [26]: > 0.5 h
IC50 [27]: > 100000 nM
IC50 [28]: 10 nM
SMILES: C[C@@H]1CN(c2ccc(F)cc2C(F)(F)F)CCN1S(=O)(=O)c1ccc([C@@](O)(C(N)=O)C(F)(F)F)s1
Activity [4]: Non-toxic
Activity [11]: Non-toxic
Activity [16]: Non-toxic
Activity [17]: 33%
Activity [20]: Not Active
Activity [21]: Non-toxic
Activity [22]: Non-toxic
Activity [24]: Non-toxic
Activity [25]: 15%
